Drawing on ChEMBL document CHEMBL1136963, “Sesterterpenes as tubulin tyrosine ligase inhibitors. First insight of structure-activity relationships and discovery of new lead” (J Med Chem, 2009), this text covers Activity and Kd for one compound.

One data set relates to J774.A1. The data set is described as follows: Cytotoxicity against mouse J774A1 cells up to >100 uM after 24 to 48 hrs by MTT assay. Type of data set: functional, cell-based. For orientation: Tetrazolium assays rely on reduction of a dye to a coloured formazan, in cell work by metabolically active cells.
The subject of the next data set is MCF7. The data set is described as follows: Cytotoxicity against human MCF7 cells up to >100 uM after 24 to 48 hrs by MTT assay. The class given is functional, cell-based.
The next data set relates to HEK293. The data set is described as follows: Cytotoxicity against HEK293 cells up to >100 uM after 24 to 48 hrs by MTT assay. Type of data set: functional, cell-based. Conditions: Homo sapiens.
For a further data set, the target named is T1, Tubulin--tyrosine ligase (Homo sapiens, UniProt Q8NG68).
T1 sequence (Q8NG68 whole entry): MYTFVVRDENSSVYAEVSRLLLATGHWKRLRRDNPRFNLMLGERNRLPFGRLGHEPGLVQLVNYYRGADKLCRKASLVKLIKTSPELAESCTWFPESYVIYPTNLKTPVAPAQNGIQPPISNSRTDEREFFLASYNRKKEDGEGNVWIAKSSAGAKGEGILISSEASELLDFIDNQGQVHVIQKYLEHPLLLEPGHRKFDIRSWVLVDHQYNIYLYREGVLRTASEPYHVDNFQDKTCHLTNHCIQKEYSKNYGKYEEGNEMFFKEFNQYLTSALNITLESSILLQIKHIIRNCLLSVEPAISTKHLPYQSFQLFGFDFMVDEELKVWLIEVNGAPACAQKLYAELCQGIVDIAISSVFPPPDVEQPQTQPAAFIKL
The data set is described as follows: Binding affinity to TTL by surface plasmon resonance. Summed up:
(§1)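 Biacore SPR. TTL and BSA each amine-coupled (100 µg/mL in 10 mM sodium acetate, pH 5.0) to 8-12 kRU, with an unmodified reference surface. Running buffer 10 mM NaH2PO4, 150 mM NaCl, 0.5% DMSO, pH 7.4. Five-point 2-fold series, typically 0.05-10 µM, in triplicate. 25 °C, 50 µL/min, 60 s association, 200 s dissociation. Double-referenced. KD fitted from at least 10 curves.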
In general terms: In SPR one partner is held on a chip, and binding of the other changes the refractive index at the surface.

The target in a further data set is Albumin (Bos taurus, UniProt P02769). As to the kind of experiment: Binding affinity to bovine serum albumin by surface plasmon resonance. The class given is ADME. As to conditions: cattle, isolated protein. Summed up:
as §1

In data set [1] the target is T2, Tubulin--tyrosine ligase (Homo sapiens) (UniProt Q8NG68).
T2 sequence (whole entry): T1 sequence (Q8NG68 whole entry)
The data set is described as follows: Inhibition of TTL in human MCF7 cells assessed as increase in delta2-tubulin level at 100 uM after 24 to 48 hrs by Western blot. The class given is cell-based. The method in brief:
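MCF-7 cells were grown in DMEM with 10% FBS at 37 °C, 5% CO2, seeded at 4 × 10^5 per well, and treated 24 h later with or without 100 µM compound for 24 and 48 h. NP-40 lysates (20 µg protein, Bradford) were run on 10% SDS-PAGE and blotted. Membranes were probed overnight at 4 °C with rabbit polyclonal anti-Δ2-α-tubulin.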

Calls of active or inactive are those of the source. No cut-off for these calls is given here.

Albumin, sequence (P02769 whole entry): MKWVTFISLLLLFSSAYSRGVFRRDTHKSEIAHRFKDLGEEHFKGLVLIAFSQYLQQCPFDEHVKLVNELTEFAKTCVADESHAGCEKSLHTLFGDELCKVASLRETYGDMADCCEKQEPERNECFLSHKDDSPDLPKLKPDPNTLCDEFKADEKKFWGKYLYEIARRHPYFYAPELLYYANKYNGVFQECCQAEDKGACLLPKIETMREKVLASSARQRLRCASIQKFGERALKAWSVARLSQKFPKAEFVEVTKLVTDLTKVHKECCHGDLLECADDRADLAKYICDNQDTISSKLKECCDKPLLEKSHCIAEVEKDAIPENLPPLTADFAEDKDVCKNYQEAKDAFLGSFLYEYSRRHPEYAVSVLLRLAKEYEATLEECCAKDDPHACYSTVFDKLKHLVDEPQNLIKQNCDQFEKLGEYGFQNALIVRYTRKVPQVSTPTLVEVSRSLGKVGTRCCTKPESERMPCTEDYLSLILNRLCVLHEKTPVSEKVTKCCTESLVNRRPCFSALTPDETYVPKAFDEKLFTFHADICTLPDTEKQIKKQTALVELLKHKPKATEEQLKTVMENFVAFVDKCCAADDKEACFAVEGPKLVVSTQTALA

In the case of `CC1=CC(=O)O[C@@H]1[C@@H](O)/C=C(\C)CC[C@@H]1[C@@]2(C)CCC[C@]3(C)[C@@H]2[C@H](C[C@@]1(C)O)O[C@@H]3O`, the result in the data set with J774.A1, with MCF7 and with HEK293 was inactive. Further, the Kd (commonly the equilibrium constant for the complex coming apart) at Tubulin--tyrosine ligase turned out to be 210 µM. The Activity entry at Albumin was “Not Active”. The result in data set [1] was Active.
